pIC50: −log10 of the molar value.
Columns and labels:
[1] = target: C-X-C chemokine receptor type 4 (Homo sapiens, UniProt P61073); assay: Displacement of [125I]CXCL12 from human CXCR4 expressed in HEK293 cell membranes after 1.5 hrs by Topcount method
[2] = Cmax in C57BL/6 mouse at 6 mg/kg, sc measured up to 4 hrs post dose by LC-MS/MS analysis; format: ADME, organism-based; set-up: dose 6 mg/kg, route subcutaneous; conditions: in vivo
Method in brief: (§1)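 Male C57BL/6 mice (23.4–25.4 g), quarantined one week, non-fasted, n = 3; single SC dose of 6 mg/kg in 100% saline. Blood taken by cardiac puncture at 0, 0.03, 0.08, 0.25, 1, 1.5, 2 and 4 h and stored at -80 °C. Plasma analysed by LC–MS/MS; parameters from non-compartmental analysis; mean ± SD.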

[3] = Half life in C57BL/6 mouse at 6 mg/kg, sc measured up to 4 hrs post dose by LC-MS/MS analysis; format: ADME, organism-based; conditions: in vivo; method in brief: as §1
[4] = AUC (0 to 4 hrs) in C57BL/6 mouse at 6 mg/kg, sc measured up to 4 hrs post dose by LC-MS/MS analysis; format: ADME, organism-based; set-up: dose 6 mg/kg, time < 4 hr, route subcutaneous; conditions: in vivo; method in brief: as §1
[5] = Acute toxicity in sc dosed C57BL/6 mouse assessed as maximum tolerated dose by measuring mortality; format: organism-based; conditions: in vivo
Method in brief: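 Male C57BL/6 or ICR mice (n = 3/group) dosed subcutaneously with escalating doses, low to high; MTD taken as highest dose giving zero mortality (0/3).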

Chain of C-X-C chemokine receptor type 4 (P61073 whole entry): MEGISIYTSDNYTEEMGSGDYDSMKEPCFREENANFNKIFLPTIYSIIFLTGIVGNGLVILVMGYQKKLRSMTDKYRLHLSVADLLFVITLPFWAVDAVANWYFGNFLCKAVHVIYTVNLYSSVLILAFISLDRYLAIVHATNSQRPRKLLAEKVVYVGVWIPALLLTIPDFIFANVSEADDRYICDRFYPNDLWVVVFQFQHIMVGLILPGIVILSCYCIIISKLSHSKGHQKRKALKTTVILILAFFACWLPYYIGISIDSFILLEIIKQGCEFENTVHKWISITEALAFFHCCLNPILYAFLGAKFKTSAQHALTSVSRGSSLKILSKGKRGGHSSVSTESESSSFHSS

For `Cc1cc(NC2CCN(C(=O)CCNCCP(=O)(O)O)CC2)nc(NCc2cn(CCCNCCCNC3CCCCC3)nn2)n1`, the pIC50 [1] was 6.83.

For `c1cc(CN2CCCNCCNCCCNCC2)ccc1CN1CCCNCCNCCCNCC1` [PLERIXAFOR], the Cmax [2] was 6200 ng/mL, the half-life [3] was 1.4 h and the AUC(0-t) at 4 h [4] was 7150 ng·h/mL.

For `O=C(O)CNCCC(=O)N1CCC(Nc2ccnc(NCc3cn(CCCNCCCNC4CCCCC4)nn3)n2)CC1`, the pIC50 [1] was 6.40 and the MTD [5] was 100 mg/kg.

For `Cc1cc(NC2CCN(C(=O)CCCC(=O)O)CC2)nc(NCc2cn(CCCNCCCNC3CCCCC3)nn2)n1`, the pIC50 [1] was 6.80 and the MTD [5] was 50 mg/kg.

`Cc1cc(NC2CCN(C(=O)CCNCP(=O)(O)O)CC2)nc(NCc2cn(CCCNCCCNC3CCCCC3)nn2)n1` gave a pIC50 [1] of 7.04 and an MTD [5] of 100 mg/kg.

With `Cc1cc(NC2CCN(C(=O)CC[C@H](N)C(=O)O)CC2)nc(NCc2cn(CCCNCCCNC3CCCCC3)nn2)n1` the pIC50 [1] was 7.15 and the MTD [5] was 50 mg/kg.

Work on `FC(F)(F)c1cc(NC2CCNCC2)nc(NCc2cn(CCCNCCCNC3CCCCC3)nn2)n1` yielded a pIC50 [1] of 6.07 and an MTD [5] of 10 mg/kg.

Compound `Cc1cc(NC2CCN(C(=O)CCNCCC(=O)O)CC2)nc(NCc2cn(CCCNCCCNC3CCCCC3)nn2)n1` has a pIC50 [1] of 7.14 and an MTD [5] of 50 mg/kg.

For `CCc1cc(NC2CCN(C(=O)CCNCC(=O)O)CC2)nc(NCc2cn(CCCNCCCNC3CCCCC3)nn2)n1`, the pIC50 [1] was 7.14 and the MTD [5] was 50 mg/kg.

`Cc1cc(NC2CCN(CCC(N)=O)CC2)nc(NCc2cn(CCCNCCCNC3CCCCC3)nn2)n1` showed a pIC50 [1] of 7.59 and an MTD [5] of 20 mg/kg.

`CC(C)c1cc(NC2CCNCC2)nc(NCc2cn(CCCNCCCNC3CCCCC3)nn2)n1` gave a pIC50 [1] of 7.21 and an MTD [5] of 10 mg/kg.

Compound `CCCN1CCC(Nc2cc(C)nc(NCc3cn(CCCNCCCNC4CCCCC4)nn3)n2)CC1` has a pIC50 [1] of 7.32 and an MTD [5] of 10 mg/kg.

`Cc1cc(NC2CCN(C(=O)CCCNCC(=O)O)CC2)nc(NCc2cn(CCCNCCCNC3CCCCC3)nn2)n1` gave a pIC50 [1] of 7.05 and an MTD [5] of 75 mg/kg.

`Cc1cc(NC2CCN(C(=O)CNCCC(=O)O)CC2)nc(NCc2cn(CCCNCCCNC3CCCCC3)nn2)n1` gave a pIC50 [1] of 7.08 and an MTD [5] of 100 mg/kg.

For `COc1cc(NC2CCNCC2)nc(NCc2cn(CCCNCCCNC3CCCCC3)nn2)n1`, the pIC50 [1] was 6.33 and the MTD [5] was 10 mg/kg.

With `Cc1cc(NC2CCN(CCC(=O)O)CC2)nc(NCc2cn(CCCNCCCNC3CCCCC3)nn2)n1` the pIC50 [1] was 7.09 and the MTD [5] was 75 mg/kg.

For `CCc1cc(NC2CCNCC2)nc(NCc2cn(CCCNCCCNC3CCCCC3)nn2)n1`, the pIC50 [1] was 7.33 and the MTD [5] was 10 mg/kg.

Work on `Cc1cc(NC2CCNCC2)nc(NCc2cn(CCCNCCCNC3CCCCC3)nn2)n1` yielded a pIC50 [1] of 7.62 and an MTD [5] of 10 mg/kg.

`Cc1cc(NC2CCN(CCCCC(=O)O)CC2)nc(NCc2cn(CCCNCCCNC3CCCCC3)nn2)n1` gave a pIC50 [1] of 7.03 and an MTD [5] of 75 mg/kg.

Work on `Cc1cc(N(C)C2CCN(C(=O)CCNCC(=O)O)CC2)nc(NCc2cn(CCCNCCCNC3CCCCC3)nn2)n1` yielded a pIC50 [1] of 7.01 and an MTD [5] of 50 mg/kg.

With `Clc1cc(NC2CCNCC2)nc(NCc2cn(CCCNCCCNC3CCCCC3)nn2)n1` the pIC50 [1] was 6.15 and the MTD [5] was 10 mg/kg.

`c1cc(NC2CCNCC2)nc(NCc2cn(CCCNCCCNC3CCCCC3)nn2)n1` showed a pIC50 [1] of 7.47 and an MTD [5] of 10 mg/kg.

For `Cc1cc(NC2CCN(CCC#N)CC2)nc(NCc2cn(CCCNCCCNC3CCCCC3)nn2)n1`, the pIC50 [1] was 7.14 and the MTD [5] was 20 mg/kg.
